Key:
ANO1 [1] = biological target: T1, ANO1 (Homo sapiens, UniProt Q5XXA6, DEL476-501); assay: ANO1 whole-cell patch clamp in ANO1-overexpressing FRT cells; type: cell-based; details: 30 μmol/L, ANO1 activated by 1 μmol/L intracellular Ca^2+
T1 sequence (Q5XXA6 with tags, fused parts or gaps isoform Q5XXA6-5 DEL539-564): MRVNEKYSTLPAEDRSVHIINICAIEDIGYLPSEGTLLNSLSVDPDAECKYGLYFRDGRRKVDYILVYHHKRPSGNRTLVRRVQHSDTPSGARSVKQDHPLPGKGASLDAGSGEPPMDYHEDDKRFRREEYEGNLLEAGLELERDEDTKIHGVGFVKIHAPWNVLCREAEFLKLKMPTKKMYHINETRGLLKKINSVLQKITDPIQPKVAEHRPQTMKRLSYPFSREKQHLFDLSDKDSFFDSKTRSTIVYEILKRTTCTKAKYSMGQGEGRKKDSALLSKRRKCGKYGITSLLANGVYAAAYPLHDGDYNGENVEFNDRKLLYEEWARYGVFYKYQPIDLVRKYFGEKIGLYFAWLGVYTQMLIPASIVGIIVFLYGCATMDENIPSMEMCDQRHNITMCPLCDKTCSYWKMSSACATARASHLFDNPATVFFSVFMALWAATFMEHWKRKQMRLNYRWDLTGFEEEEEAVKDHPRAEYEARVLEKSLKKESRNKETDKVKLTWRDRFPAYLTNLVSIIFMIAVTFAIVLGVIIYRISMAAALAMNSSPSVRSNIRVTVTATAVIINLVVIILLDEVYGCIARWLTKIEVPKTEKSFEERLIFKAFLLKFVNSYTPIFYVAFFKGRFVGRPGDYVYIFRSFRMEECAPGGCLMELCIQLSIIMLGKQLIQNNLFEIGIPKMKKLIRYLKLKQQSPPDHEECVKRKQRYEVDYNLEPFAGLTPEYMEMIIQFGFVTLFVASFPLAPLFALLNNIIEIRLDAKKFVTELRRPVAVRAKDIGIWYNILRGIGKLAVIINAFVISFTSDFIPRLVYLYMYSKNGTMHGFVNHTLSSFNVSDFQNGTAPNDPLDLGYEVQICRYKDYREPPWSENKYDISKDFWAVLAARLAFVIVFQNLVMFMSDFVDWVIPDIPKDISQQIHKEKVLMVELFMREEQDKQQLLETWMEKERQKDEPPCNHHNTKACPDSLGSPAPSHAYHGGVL

ANO1 [2] = biological target: T1, ANO1; assay: YFP fluorescence quenching assay in ANO1-overexpressing FRT cell line; type: cell-based
[3] = test system: intracellular Ca^2+ concentration; assay: Intracellular Ca^2+ fluorescence; type: cell-based; details: 30 μmol/L compound, 200 μmol/L ATP, Cal520, control 2.3 folds
ANO2 = biological target: T2, ANO2 (Homo sapiens, UniProt Q9NQ90); assay: ANO2 whole-cell patch clamp in HEK293 cells transiently expressing ANO2; type: cell-based; details: 30 μmol/L
T2 sequence (Q9NQ90 1-998): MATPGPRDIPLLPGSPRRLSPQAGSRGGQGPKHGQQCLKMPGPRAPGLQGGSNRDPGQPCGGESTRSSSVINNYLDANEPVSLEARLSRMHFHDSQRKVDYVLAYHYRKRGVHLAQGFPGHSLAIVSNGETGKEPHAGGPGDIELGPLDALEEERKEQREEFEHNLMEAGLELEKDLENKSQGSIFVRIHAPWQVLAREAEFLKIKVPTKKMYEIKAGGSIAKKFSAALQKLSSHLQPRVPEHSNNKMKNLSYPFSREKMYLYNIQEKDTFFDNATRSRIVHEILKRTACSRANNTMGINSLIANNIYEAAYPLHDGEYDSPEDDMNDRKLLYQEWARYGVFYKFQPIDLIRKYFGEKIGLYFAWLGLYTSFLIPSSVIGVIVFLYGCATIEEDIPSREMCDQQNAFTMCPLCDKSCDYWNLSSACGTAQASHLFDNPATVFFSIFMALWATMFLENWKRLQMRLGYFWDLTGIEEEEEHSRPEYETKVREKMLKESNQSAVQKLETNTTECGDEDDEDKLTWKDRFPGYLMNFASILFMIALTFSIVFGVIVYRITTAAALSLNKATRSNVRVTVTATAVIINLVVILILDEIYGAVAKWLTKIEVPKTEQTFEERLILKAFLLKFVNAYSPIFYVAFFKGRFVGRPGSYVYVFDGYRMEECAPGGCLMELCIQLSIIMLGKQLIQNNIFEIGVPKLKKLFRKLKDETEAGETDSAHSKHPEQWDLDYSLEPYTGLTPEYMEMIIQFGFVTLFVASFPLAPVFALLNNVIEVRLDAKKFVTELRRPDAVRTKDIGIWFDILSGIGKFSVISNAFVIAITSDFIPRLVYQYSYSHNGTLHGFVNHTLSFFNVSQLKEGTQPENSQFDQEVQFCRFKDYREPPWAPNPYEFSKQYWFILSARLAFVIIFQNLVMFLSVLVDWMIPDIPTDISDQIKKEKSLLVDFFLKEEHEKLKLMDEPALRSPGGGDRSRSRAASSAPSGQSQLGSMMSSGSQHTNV
Outline: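 HEK293 cells transiently transfected with the ANO2 gene; whole-cell patch clamp at room temperature, pipette solution at pCa2+ 6.0. Cells held at −40 mV, stepped from […] in +20 mV increments for 500 ms, then repolarized to −80 mV for 250 ms, every 15 s. Currents recorded before and after 30 μmol/L test compound; an ANO1-selective inhibitor and a pan-inhibitor served as controls.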

[4] = Stability under different pH conditions; type: physicochemical; details: 37 °C, 100 μmol/L, mean ± SD, n = 3
Outline: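 Test compound diluted to 100 μmol/L in phosphate buffers at pH 1.0, 4.0, 6.8, 7.4 and 9.0 and held in a 37 °C water bath. HPLC−UV peak area measured at 0, 2 and 5 h; residual expressed relative to the 0 h peak area.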

MDCK cells permeability = type: in vitro ADME, canine; details: dog, MDCK
Outline: (§1)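 Transwell with a resistance-stable MDCK monolayer; compound added to the upper chamber, HBSS in the lower chamber. Incubated 120 min at 37 °C, 5% CO2. Lower-chamber concentration measured by LC−MS. Papp derived from amount transported per time, membrane area and initial upper-chamber concentration. Mean ± SD, n = 3.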

MDCK cells = MDCK cells permeability; type: in vitro ADME, canine; details: oral bioavailability prediction from MDCK permeability
Outline: as §1

CHO cells = assay: SRB proliferative cytotoxicity in CHO cells; type: cell-based, Chinese Hamster; details: 1 and 3 μmol/L, 72 h
Outline: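 CHO cells in DMEM with 10% FBS, seeded overnight, then exposed to test compound or DMSO vehicle for 72 h. Cells fixed with 10% TCA for 1 h at 4 °C and stained with 0.4% SRB in 1% acetic acid for 15 min in the dark. Washed with acetic acid, dye dissolved in 10 mmol/L Tris-base, absorbance read at 540 nm. n = 3, mean ± SEM, t-test vs DMSO control.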

C57BL/6 male mice = assay: Acute toxicity in mice, i.g.; type: in vivo
Outline: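 Male C57BL/6 mice, 6–8 weeks, 18–22 g, 7 per group, received a single intragastric dose of 1000 mg/kg. Vehicle was 5% DMSO + 10% […] + 85% saline (v/v), adjusted to pH 8.0 with NaOH. Survival was monitored daily for 3 days.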

SD rats [5] = assay: Formalin test on rat; type: in vivo
Outline: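 30 min later, 50 μL 5% formalin injected into the left paw; controls received saline. Foot lifts counted over phase 1 (0–10 min) and phase 2 (10–60 min). Mean ± SD; ANOVA vs vehicle.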

SD rats [6] = assay: Chronic constriction injury model; type: in vivo; details: 40 mg/kg i.g., rat CCI, Electronic Von Frey, vehicle 11.5

O=C(O)c1c(-c2ccc(Cl)cc2)csc1NC(=O)c1cccc2ccccc12 [Compound 42, 2-(1-Naphthamido)-4-(4-chlorophenyl) thiophene-3-carboxylic acid]
CaCC current (ANO1 [1]): significantly suppressed the CaCC current
IC50 (ANO1 [2]): 790 nM
maximum relative fluorescence units (RFU) vs initial value (Ca^2+ influx) [3]: 1.9 folds
effect on ANO2 induced CaCC current (ANO2; HEK293 cells expressing ANO2): little effect
ANO1/ANO2 selectivity (ANO2; compared with Ani9 and CaCCinh-A01): slightly weaker than that of Ani9 but much higher than that of CaCCinh-A01
5 h residual compound under different pH (%) pH 1.0 ([4]; pH 1.0, 5 h): 99.0 ± 4.6%
5 h residual compound under different pH (%) pH 4.0 ([4]; pH 4.0, 5 h): 99.4 ± 4.4%
5 h residual compound under different pH (%) pH 6.8 ([4]; pH 6.8, 5 h): 99.2 ± 4.9%
5 h residual compound under different pH (%) pH 7.4 ([4]; pH 7.4, 5 h): 99.4 ± 3.5%
5 h residual compound under different pH (%) pH 9.0 ([4]; pH 9.0, 5 h): 99.5 ± 0.9%
Papp at 120 min (MDCK cells permeability): 13.8 ×10⁻⁶ cm/s
F prediction (%) (MDCK cells): >70%
effect on CHO cell proliferation (CHO cells): weak effect
survival and acute toxic response (C57BL/6 male mice; 1000 mg/kg i.g., 72 h, C57BL/6 male mice): All mice survived and no intense acute toxic response
safe dose (C57BL/6 male mice; i.g. administration, mice): ≤ 1000 mg/kg
analgesic effect in phase 2 compared with vehicle (SD rats [5]; 80 mg/kg i.g., phase 2): significant analgesic effect
number of foot lifts, phase 2 (SD rats [5]; 80 mg/kg i.g., phase 2, vehicle 121 foot lifts): 70 foot lifts
effect on number of foot lifts, phase 1 (SD rats [5]; i.g., compared with the vehicle group, phase 1): not phase 1
PTI, pain threshold rate change (%) of 1 h compared to 0 h (SD rats [6]): 45.2%
